Measurements gathered from unrelated publications.
Protocols differ between the studies behind these lines.
Target: Sigma non-opioid intracellular receptor 1 (SIGMAR1, Homo sapiens, UniProt Q99720)

| Compound | test | conditions | Ki |
| --- | --- | --- | --- |
| COc1ccccc1N1CCN(CCCCNC(=O)c2cc3cc(OCCF)ccc3[nH]2)CC1 | cell-free assay | – | > 10000 nM |
| CCCn1nc(C(=O)N2CCCCC2)c2c1CCC(N1CCN(c3ccc([N+](=O)[O-])cc3)CC1)C2 (stereo not drawn) | ligand displacement, radioligand | – | 1590 nM |
| COc1cc2c(cc1OC)CN(CCCCn1ccc3c(OC)cccc31)CC2 | ligand displacement, radioligand | cell membranes | 259 nM |
| COc1ccccc1N1CCN(CCCCNC(=O)c2cc3cc(O)ccc3[nH]2)CC1 | cell-free assay | – | > 10000 nM |
| CCN(CC)CCCC(C)Nc1ccnc2cc(Cl)ccc12 (stereo not drawn) | ligand displacement, radioligand | – | 741 nM |
| COc1ccc2[nH]c(C(=O)NC/C=C/CN3CCN(c4ccccc4OC)CC3)cc2c1 | cell-free assay | – | > 10000 nM |
| COc1ccc2ccn(CCCCN3Cc4cc(OC)c(OC)cc4C3)c2c1 | ligand displacement, radioligand | cell membranes | 70 nM |
| OCCCN1CC[C@@H]2C[C@H]1c1cc(-c3ccc(C(F)(F)F)cc3)ccc12 | ligand displacement, radioligand | – | 167 nM |
| CCCn1nc(C(=O)N(C)C)c2c1CCC(NCc1ccc(Cl)cc1)C2 (stereo not drawn) | ligand displacement, radioligand | – | > 10000 nM |
| CC(C)(C)Oc1cc(CCC(C)(C)N2Cc3ccc(S(C)(=O)=O)cc3C2)ccc1O | ligand displacement, radioligand | cell membranes | 63 nM |
| CCCn1nc(C(=O)N2CCCCC2)c2c1CCC(NCCN1CCCCC1)C2 (stereo not drawn) | ligand displacement, radioligand | – | > 10000 nM |
| COc1ccc2ccn(CCCCN3CCc4cc(OC)c(OC)cc4C3)c2c1 | ligand displacement, radioligand | cell membranes | 357 nM |
